Source: PubChem
HCV NS3 hel inh: inhibitors of HCV NS3 helicase, primary screen, biochemical, Cy5 molecular beacon fluorescence; Hepatitis C virus NS3 helicase; NS3 helicase DNA unwinding; inhibition, % at 10.9 µM; hit rate 0.56% among 290,000;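 active means inhibition above the mean of all tested compounds plus 3 SD, set per campaign, cut at about 35% in these data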;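 further: 0% = DMSO wells and 100% = thioflavine S control wells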
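Assay system: hepatitis C virus NS3 helicase domain fragment enzyme. Also added: annealed dual-labelled DNA beacon duplex, ATP-started. Timing: 1 h reaction at 25 °C, ATP-initiated. Technique: Cy5 fluorescence at 0 and 60 min, beacon hairpin quenching. Evaluation: % inhibition of unwinding. Replication: one well per compound.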
ABHD5-PLIN5 inh: ABHD5-PLIN5 interaction inhibitors, primary screen, cell lysate, split luciferase complementation, luminescence | Perilipin-5 (Homo sapiens) + 1-acylglycerol-3-phosphate O-acyltransferase ABHD5 (Homo … | Split G. princeps luciferase complementation, 4 h | inhibition, % at 4 µM | hit rate 0.78% among 360,000 | AID 602281, 2012;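 active means inhibition above the mean inhibition across every tested compound plus 3 SD, cut at about 22% in these data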;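 further: 0% = DMSO only wells and the 100% control is not disclosed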
Target sequence (Q00G26 whole entry, looked up): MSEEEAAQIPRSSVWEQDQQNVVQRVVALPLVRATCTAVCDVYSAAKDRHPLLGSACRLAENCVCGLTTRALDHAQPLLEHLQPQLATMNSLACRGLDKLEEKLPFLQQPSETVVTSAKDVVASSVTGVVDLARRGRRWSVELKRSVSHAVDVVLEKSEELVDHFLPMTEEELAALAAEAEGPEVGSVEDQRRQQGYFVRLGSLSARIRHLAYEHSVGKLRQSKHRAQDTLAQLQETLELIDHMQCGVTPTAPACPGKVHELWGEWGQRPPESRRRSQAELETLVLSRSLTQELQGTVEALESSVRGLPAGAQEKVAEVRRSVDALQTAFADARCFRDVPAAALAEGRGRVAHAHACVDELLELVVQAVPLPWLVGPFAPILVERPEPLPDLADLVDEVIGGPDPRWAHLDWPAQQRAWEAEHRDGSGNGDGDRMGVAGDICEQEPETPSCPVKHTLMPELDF
Target sequence (Q8WTS1 whole entry, looked up): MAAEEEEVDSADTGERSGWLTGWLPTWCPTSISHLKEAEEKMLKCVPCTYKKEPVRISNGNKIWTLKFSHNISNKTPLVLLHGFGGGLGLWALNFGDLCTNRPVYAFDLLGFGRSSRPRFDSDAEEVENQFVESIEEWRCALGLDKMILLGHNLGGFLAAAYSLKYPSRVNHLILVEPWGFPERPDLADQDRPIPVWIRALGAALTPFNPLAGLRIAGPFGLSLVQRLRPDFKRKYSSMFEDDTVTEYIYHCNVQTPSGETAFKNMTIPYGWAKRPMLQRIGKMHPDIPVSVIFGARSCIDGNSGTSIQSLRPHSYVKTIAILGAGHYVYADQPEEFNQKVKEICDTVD
APOBEC3G inh: APOBEC3G DNA deaminase inhibitors, primary screen, biochemical, fluorescence, single-stranded DNA substrate, uHTS; AID 493012, 2011; inhibition, % at 20 µM; DNA dC->dU-editing enzyme APOBEC-3G (Homo sapiens), Q9HC16; recombinant A3G, ssDNA deamination FAM/TAMRA fluorescence; hit rate 0.28% among 330,000;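 active means inhibition of at least 40% at 20 µM, with no more than 30% in the related APOBEC3A deaminase screen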;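 further: plate controls were DMSO wells with A3G for no effect and wells lacking A3G enzyme for full effect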
PRMT1 inh: PRMT1 methyltransferase inhibitors, primary screen, biochemical, fluorescence polarization; Protein arginine N-methyltransferase 1 (Homo sapiens), Q99873; recombinant PRMT1, activity-based probe fluorescence polarization; inhibition, % at 2.79 µM; hit rate 1.3% among 370,000;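 active means inhibition above about 21% made by adding two undisclosed values, limit read from the data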
APOBEC3A inh: APOBEC3A ssDNA deaminase inhibitors, primary screen, selectivity assay for APOBEC3G inhibitor project, biochemical, FAM/TAMRA oligo cleavage fluorescence. recombinant A3A, FAM/TAMRA ssDNA deamination fluorescence. DNA dC->dU-editing enzyme APOBEC-3A (Homo sapiens), P31941. hit rate 0.41% among 330,000. inhibition, % at 20 µM. AID 493011, 2011;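 active means at least 40% inhibition at 20 µM here, with at most 30% in a related deaminase screen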;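 further: plate controls were A3A with DMSO for no effect and wells lacking A3A enzyme for full effect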
core dimer inh: inhibitors of HCV core protein dimerization, primary screen, biochemical, TR-FRET, high-throughput; TR-FRET GST/Flag-core106 dimerization, 1536-well; AID 1899, 2009; inhibition, % at 5 µM; hit rate 0.33% among 300,000;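 active means inhibition above the mean of all tested compounds plus 3 SD, set per screening campaign, cut at about 45% in these data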
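Test system: GST/Flag-tagged HCV core106 proteins; Medium: KF-containing HEPES buffer, pH 7.45, DTT, CHAPS, BSA; Times: compound-protein-antibody incubation 4 h at 22.5 °C; Detection: TR-FRET 671 and 617 nm emission; Benchmarks: wells lacking GST-core106 and wells with excess unlabelled core106.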
ABHD5 PLIN5 conf: ABHD5-PLIN5 interaction inhibitors, confirmation, biochemical, luminescence. hit rate 67% among 2,200. shares compounds with ABHD5-PLIN5 inh. inhibition, % at 4 µM; in the data active means inhibition above about 23%;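 further: 0% = DMSO vehicle wells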
HNF4 split-luc: HNF4 dimerization inhibitors, counter-screen for ABHD5-PLIN5 interaction inhibitor project, biochemical, split-luciferase complementation, luminescence; shares compounds with ABHD5-PLIN5 inh; inhibition, % at 4 µM; hit rate 77% among 2,200;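 active means mean inhibition across replicate wells exceeding the computed hit threshold, cut at about 13% in these data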;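 further: light from luciferase halves that rejoin when HNF4 fusion proteins dimerize; 0% = DMSO only wells and the 100% control is not given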
* marks the source's active call; other numbers are inactive results; / = no result shown; ! = a repeat was not active. This is a sample that favours compounds with a hit; in the whole collection about 2.9% have one here.

SMILES	HCV NS3 hel inh	ABHD5-PLIN5 inh	APOBEC3G inh	PRMT1 inh	APOBEC3A inh	core dimer inh	ABHD5 PLIN5 conf	HNF4 split-luc
O=C(/C=C/c1ccc(O)c(O)c1)c1ccc(S(=O)(=O)N2CCCCCC2)cc1	25	32*	-1	3	3	40	70*	67*
COc1cc(/C=C(/C(=O)c2cccs2)c2nc3ccccc3[nH]2)cc(OC)c1O	1	60*	4	7	5	0	88*	88*
Cc1ccc2c(c1)C(=O)CCN2	-5	-7	-7	0	-1	7	/	/
COc1ccc(-n2nnnc2S(=O)(=O)CC(=O)N2CCCCC2)cc1	-12	54*	-6	3	-5	4	75*	83*
CSc1ccc(CN(C)CC(=O)Nc2cccc(Br)c2)cc1	-27	-4	-9	2	-4	11	/	/
COC(=O)[C@@]1(Sc2ccc(C)cc2)CC(=O)N[C@@H]1c1ccc(Br)cc1	/	-10	/	-8	/	/	/	/
O=C1/C(=C\c2ccc(Br)cc2)SC(=S)N1NS(=O)(=O)c1ccccc1	15	-6	-7	4	-6	14	/	/
O=c1[nH]c(/C=C\c2ccccc2F)nc(O)c1[N+](=O)[O-]	11	33*	-5	3	-4	17	55*	43*
O=S(=O)(NCCCNS(=O)(=O)c1c(F)cccc1F)c1ccc2c(c1)OCCO2	/	-13	-9	-2	-3	/	/	/
COc1ccc(C(C(=O)Nc2c(C)cccc2C)n2c(=O)c(-c3ccco3)nc3ccccc32)cc1 (centres undefined)	/	81*	/	13	/	/	98*	48*
COc1ccc(/C=C/C(=O)c2cc3cccc(OC)c3oc2=O)cc1	19	37*	-6	6	-8	32	64*	53*
CCOC(=O)N1CCN(Cc2c(O)ccc3ccccc23)CC1	-9	27*	-7	16	-1	5	51*	89*
CCCc1c(-c2cccc(Br)c2)ncn1CCc1ccccc1OC	/	/	/	-1	/	/	/	/
O=C(C=Cc1cccs1)c1ccccc1	/	28*	/	-6	/	/	50*	45*
Cc1nn(-c2ccc(F)cc2)c(Cl)c1/C=N/NC(=O)c1cccs1	-5	-9	-8	-1	-3	0	/	/
CC(O)CNc1cc(N)c([N+](=O)[O-])cc1[N+](=O)[O-] (centres undefined)	4	24*	-5	-3	0	-6	7	6
CCCCCNC(=O)C(c1cc2ccccc2o1)n1c(=O)c(-c2ccco2)nc2ccccc21 (centres undefined)	/	94*	/	17	/	/	85*	14*
CCC(c1nc2ccccc2[nH]1)n1c(=O)c(-c2ccco2)nc2ccccc21 (centres undefined)	/	37*	/	17	/	/	59*	23*
CCN1C/C(=C/c2ccc(OC)c(O)c2)C(=O)/C(=C/c2ccc(OC)c(O)c2)C1	-15	42*	-4	-1	-3	10	51*	30*
CN(C)CCC1(C2=CCCC2)CC/C(=C/c2ccc(Cl)cc2)C1=O (centres undefined)	/	32*	/	4	/	/	39*	21*
Cc1oc2c(c1C(=O)c1ccc(Cl)cc1)C(=O)C(=O)c1ccccc1-2	16	55*	/	0	/	/	81*	35*
Cc1csc(NC(=O)CCCC(=O)c2ccccc2)n1	0	-7	-3	-1	1	-14	/	/
O=C(NCc1ccccc1)c1cc(C2COCCN2S(=O)(=O)c2ccccc2)on1 (centres undefined)	/	-10	/	0	/	/	/	/
Cc1ccc(NC(=O)CSc2nccn(-c3ccc4c(c3)OCCO4)c2=O)cc1	/	-17	1	19	-1	3	/	/
O=C(C=C=Nc1ccccc1)C(=O)N=C=Cc1ccccc1	-6	73*	4	5	-10	-3	96*	99*
SMILES	HCV NS3 hel inh	ABHD5-PLIN5 inh	APOBEC3G inh	PRMT1 inh	APOBEC3A inh	core dimer inh	ABHD5 PLIN5 conf	HNF4 split-luc
Cc1cccc(-n2cnc3c(c2=O)c2nc4ccccc4nc2n3Cc2ccco2)c1	/	30*	23	21*	7	60*	47*	70*
CCOc1ccccc1C1C(C#N)=C(N)SC(N)=C1C#N	5	-6	7	10	0	33	/	/
CCC1CCc2sc(C(=O)OCC(=O)N(CCOC)c3c(N)n(Cc4ccccc4)c(=O)[nH]c3=O)cc2C1 (centres undefined)	/	4	-8	3	0	8	/	/
CC[C@@H]1CC=C[C@H]2[C@H]1C(=O)N(Cc1ccccc1)[C@H]2c1ccoc1	/	24*	1	/	0	6	37*	35*
O=C(CSc1nnc(-c2ccccc2)n1-c1ccc(Cl)cc1)Nc1ccc(OCc2ccccc2)cc1	/	/	/	1	/	/	/	/
O=C1Nc2ccc(Cl)cc2/C1=C/C1CC=CCC1 (centres undefined)	-13	30*	3	0	1	-10	55*	39*
O=C(/C=C/c1cccnc1)c1ccc([N+](=O)[O-])cc1	-12	57*	-11	6	-3	2	89*	94*
C#CC(=O)N(c1cc(OC)ccc1OC)C(C(=O)NC1CCCC1)c1cccs1 (centres undefined)	10	32*	1	/	-5	9	45*	45*
O=c1c(-c2ccco2)nc2ccccc2n1C(CCc1ccccc1)c1nc2ccccc2[nH]1 (centres undefined)	/	72*	/	5	/	/	55*	10
CC(C)(C)S(=O)N1Cc2cc(C(=O)N[C@@H]3CCN(Cc4ccccc4)C3)nc(-c3cccc(-c4cc5ccccc5o4)c3)c2[C@@H]1CCO (some centres undefined)	/	26*	/	-5	/	/	12	0
O=C(CSc1nnc(-c2ccc(Cl)cc2)n1Cc1ccco1)c1cccs1	29	33*	4	23*	1	47*	12	14*
O=C(Cn1cc(COc2c(F)c(F)cc(F)c2F)nn1)c1ccc(O)cc1	/	31*	/	8	/	/	45*	35*
C=C1C(=O)[C@]23C[C@H]1CC[C@H]2[C@]1(C)[C@@H](OC(C)=O)CC[C@@](C)(C(=O)OC)[C@H]1C[C@@H]3OC(C)=O	/	56*	/	7	/	/	71*	98*
Cn1cnnc1SCC(=O)Nc1ncc([N+](=O)[O-])s1	/	7	39	7	44	/	/	/
CC1CC(C)CN(CCCNS(=O)(=O)c2ccc3c(c2)CCN3C(=O)C2CC2)C1 (centres undefined)	3	7	-7	-3	-3	-5	/	/
